# pIC50: −log10 of the molar value. Calls of active or inactive are those of the source. The rule behind the calls is not given here.
# Tested on: MDA-MB-231
# Assay: Antimigratory activity against human MDA-MB-231 cells after 24 hrs by wound healing assay
# Type: functional, cell-based
# Conditions: MDA-MB-231, 24 h
# Method in brief: (§1)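 Cells grown to >90% confluent monolayer in RPMI 1640 with 10% FBS, glutamine, penicillin/streptomycin at 37 °C, 5% CO2, then scratched with a sterile 200 µL pipette tip. Compounds added in DMSO, in triplicate; PMH 200 µM positive control, DMSO vehicle control. After 24 h serum-starved incubation, cells were fixed and Diff Quick stained. Migrated cells counted in ≥3 random 400× fields, reported as mean ± SEM.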
row,pIC50,SMILES
1,4.52,CCCCO[C@H]1CC/C(C)=C/[C@@H]2OC(=O)C(C)=C2CC/C(C)=C/CC[C@]1(C)O
2,5.32,C=C1CC/C=C(\C)CCC2=C(C)C(=O)O[C@H]2/C=C(\C)CC[C@@H]1OC(=O)NCCCC
3,4.76,C=C1CC/C=C(\C)CCC2=C(C)C(=O)O[C@H]2/C=C(\C)CC[C@@H]1OC(=O)NC1CCCCC1

# Tested on: PC-3
# Assay: Antimigratory activity against human PC3 cells at 50 uM after 24 hrs by wound healing assay
# Type: functional, cell-based
# Conditions: not given
# Method in brief: as §1
row,SMILES,Activity
1,C=CCNC(=O)N(CC=C)C(=O)N(CC=C)C(=O)O[C@H]1CC/C(C)=C/[C@@H]2OC(=O)C(C)=C2CC/C(C)=C/CCC1=C,Active
2,CCCO[C@H]1CC/C(C)=C/[C@@H]2OC(=O)C(C)=C2CC/C(C)=C/CC[C@]1(C)O,Active
3,C=C1CC/C=C(\C)CCC2=C(C)C(=O)O[C@H]2/C=C(\C)CC[C@@H]1OC(=O)Nc1ccccc1,Active
4,C=C1CC/C=C(\C)CCC2=C(C)C(=O)O[C@H]2/C=C(\C)CC[C@@H]1OC(=O)NCCCC,Active
5,CC1=C2CC/C(C)=C/CC[C@]3(C)O[C@H]3CC/C(C)=C\[C@H]2OC1,Active
6,C=C1CC/C=C(\C)CCC2=C(C)C(=O)O[C@H]2/C=C(\C)CC[C@@H]1OC(=O)NC1CCCCC1,Active

# Tested on: PC-3
# Assay: Antimigratory activity against human PC3 cells after 24 hrs by wound healing assay
# Type: functional, cell-based
# Conditions: PC-3, 24 h
# Method in brief: as §1
row,pIC50,SMILES
1,4.61,C=CCNC(=O)N(CC=C)C(=O)N(CC=C)C(=O)O[C@H]1CC/C(C)=C/[C@@H]2OC(=O)C(C)=C2CC/C(C)=C/CCC1=C
2,4.79,C=C1CC/C=C(\C)CCC2=C(C)C(=O)O[C@H]2/C=C(\C)CC[C@@H]1OC(=O)Nc1ccccc1
3,4.81,C=C1CC/C=C(\C)CCC2=C(C)C(=O)O[C@H]2/C=C(\C)CC[C@@H]1OC(=O)NC1CCCCC1

# Tested on: MDA-MB-231
# Assay: Antiproliferative activity against human MDA-MB-231 cells at 5 to 50 uM after 24 hrs by MTT assay
# Type: functional, cell-based
# Conditions: not given
# Method in brief: (§2)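 After 3-4 passages in RPMI 1640 with 10% FBS, cells were seeded at 8 × 10^3 per well and left to attach for 24 h. Medium was then replaced with serum-free RPMI containing compound at 50, 20, 10 or 5 µM. Viability was read by MTT conversion to formazan, and cell number was taken from a standard curve of plated cells, with cells kept in exponential growth.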
row,SMILES,Activity
1,CC1=C2CC/C(C)=C/CC[C@](C)(O)[C@@H](O)CC/C(C)=C/[C@@H]2OC1=O,inactive
2,C=CCNC(=O)N(CC=C)C(=O)N(CC=C)C(=O)O[C@H]1CC/C(C)=C/[C@@H]2OC(=O)C(C)=C2CC/C(C)=C/CCC1=C,inactive
3,C=C1CC/C=C(\C)CCC2=C(C)C(=O)O[C@H]2/C=C(\C)CC[C@@H]1OC(=O)NCCCCC,inactive
4,CCCO[C@H]1CC/C(C)=C/[C@@H]2OC(=O)C(C)=C2CC/C(C)=C/CC[C@]1(C)O,inactive
5,C=C1CC/C=C(\C)CCC2=C(C)C(=O)O[C@H]2/C=C(\C)CCC1=O,inactive
6,C=C1CC/C=C(\C)CCC2=C(C)C(=O)O[C@H]2/C=C(\C)CC[C@@H]1OC(=O)Nc1ccccc1,inactive
7,CO[C@H]1CC/C(C)=C/[C@@H]2OC(=O)C(C)=C2CC/C(C)=C/CC[C@]1(C)O,inactive
8,CC1=C2CC/C(C)=C/CC[C@]3(C)O[C@H]3CC/C(C)=C\[C@H]2OC1,inactive
9,CC1=C2CC/C(C)=C/CC[C@]3(C)O[C@H]3CC/C(C)=C/[C@@H]2OC1=O,inactive
10,CC1=C2CC/C(C)=C/CC[C@]3(C)O[C@H]3CC/C(C)=C/[C@@H]2OC1,inactive
11,C=C1CC/C=C(\C)CCC2=C(C)C(=O)O[C@H]2/C=C(\C)CC[C@@H]1OC(=O)NCCCCl,inactive
12,C=C1CC/C=C(\C)CCC2=C(C)C(=O)O[C@H]2/C=C(\C)CC[C@@H]1O,inactive

# Tested on: MDA-MB-231
# Assay: Antimigratory activity against human MDA-MB-231 cells at 200 uM after 24 hrs by wound healing assay
# Type: functional, cell-based
# Conditions: not given
# Method in brief: as §1
row,SMILES,Activity
1,O=C1NC(=O)/C(=C/c2ccc(O)cc2)N1,Active

# Tested on: PC-3
# Assay: Antimigratory activity against human PC3 cells at 200 uM after 24 hrs by wound healing assay
# Type: functional, cell-based
# Conditions: not given
# Method in brief: as §1
row,SMILES,Activity
1,O=C1NC(=O)/C(=C/c2ccc(O)cc2)N1,Active

# Tested on: MDA-MB-231
# Assay: Antimigratory activity against human MDA-MB-231 cells at 5 to 30 uM after 24 hrs by wound healing assay
# Type: functional, cell-based
# Conditions: not given
# Method in brief: as §1
row,SMILES,Activity
1,CCCCO[C@H]1CC/C(C)=C/[C@@H]2OC(=O)C(C)=C2CC/C(C)=C/CC[C@]1(C)O,inactive
2,C=C1CC/C=C(\C)CCC2=C(C)C(=O)O[C@H]2/C=C(\C)CC[C@@H]1OC(=O)NCCCC,Active
3,C=C1CC/C=C(\C)CCC2=C(C)C(=O)O[C@H]2/C=C(\C)CC[C@@H]1OC(=O)NC1CCCCC1,Active

# Tested on: PC-3
# Assay: Antiproliferative activity against human PC3 cells at 5 to 50 uM after 24 hrs by MTT assay
# Type: functional, cell-based
# Conditions: not given
# Method in brief: as §2
row,SMILES,Activity
1,CC1=C2CC/C(C)=C/CC[C@](C)(O)[C@@H](O)CC/C(C)=C/[C@@H]2OC1=O,inactive
2,CCCCO[C@H]1CC/C(C)=C/[C@@H]2OC(=O)C(C)=C2CC/C(C)=C/CC[C@]1(C)O,inactive
3,C=CCNC(=O)N(CC=C)C(=O)N(CC=C)C(=O)O[C@H]1CC/C(C)=C/[C@@H]2OC(=O)C(C)=C2CC/C(C)=C/CCC1=C,inactive
4,C=C1CC/C=C(\C)CCC2=C(C)C(=O)O[C@H]2/C=C(\C)CC[C@@H]1OC(=O)NCCCCC,inactive
5,CCCO[C@H]1CC/C(C)=C/[C@@H]2OC(=O)C(C)=C2CC/C(C)=C/CC[C@]1(C)O,inactive
6,C=C1CC/C=C(\C)CCC2=C(C)C(=O)O[C@H]2/C=C(\C)CCC1=O,inactive
7,C=C1CC/C=C(\C)CCC2=C(C)C(=O)O[C@H]2/C=C(\C)CC[C@@H]1OC(=O)Nc1ccccc1,inactive
8,C=C1CC/C=C(\C)CCC2=C(C)C(=O)O[C@H]2/C=C(\C)CC[C@@H]1OC(=O)NCCCC,inactive
9,CO[C@H]1CC/C(C)=C/[C@@H]2OC(=O)C(C)=C2CC/C(C)=C/CC[C@]1(C)O,inactive
10,CC1=C2CC/C(C)=C/CC[C@]3(C)O[C@H]3CC/C(C)=C\[C@H]2OC1,inactive
11,C=C1CC/C=C(\C)CCC2=C(C)C(=O)O[C@H]2/C=C(\C)CC[C@@H]1OC(=O)NC1CCCCC1,inactive
12,CC1=C2CC/C(C)=C/CC[C@]3(C)O[C@H]3CC/C(C)=C/[C@@H]2OC1=O,inactive
13,CC1=C2CC/C(C)=C/CC[C@]3(C)O[C@H]3CC/C(C)=C/[C@@H]2OC1,inactive
14,C=C1CC/C=C(\C)CCC2=C(C)C(=O)O[C@H]2/C=C(\C)CC[C@@H]1OC(=O)NCCCCl,inactive
15,C=C1CC/C=C(\C)CCC2=C(C)C(=O)O[C@H]2/C=C(\C)CC[C@@H]1O,inactive

# Tested on: MDA-MB-231 (Homo sapiens)
# Assay: Antimigratory activity against human MDA-MB-231 cells at 5 to 30 uM after 24 hrs by wound healing assay
# Conditions: not given
row,SMILES,Activity
1,CCCCO[C@H]1CC/C(C)=C/[C@@H]2OC(=O)C(C)=C2CC/C(C)=C/CC[C@]1(C)O,inactive
2,C=C1CC/C=C(\C)CCC2=C(C)C(=O)O[C@H]2/C=C(\C)CC[C@@H]1OC(=O)NCCCC,Active
3,C=C1CC/C=C(\C)CCC2=C(C)C(=O)O[C@H]2/C=C(\C)CC[C@@H]1OC(=O)NC1CCCCC1,Active

# Tested on: MDA-MB-231
# Assay: Antimigratory activity against human MDA-MB-231 cells at 50 uM after 24 hrs by wound healing assay
# Type: functional, cell-based
# Conditions: not given
# Method in brief: as §1
row,SMILES,Activity
1,CC1=C2CC/C(C)=C/CC[C@](C)(O)[C@@H](O)CC/C(C)=C/[C@@H]2OC1=O,Active
2,C=CCNC(=O)N(CC=C)C(=O)N(CC=C)C(=O)O[C@H]1CC/C(C)=C/[C@@H]2OC(=O)C(C)=C2CC/C(C)=C/CCC1=C,Active
3,C=C1CC/C=C(\C)CCC2=C(C)C(=O)O[C@H]2/C=C(\C)CC[C@@H]1OC(=O)NCCCCC,Active
4,CCCO[C@H]1CC/C(C)=C/[C@@H]2OC(=O)C(C)=C2CC/C(C)=C/CC[C@]1(C)O,Active
5,C=C1CC/C=C(\C)CCC2=C(C)C(=O)O[C@H]2/C=C(\C)CC[C@@H]1OC(=O)Nc1ccccc1,Active
6,CC1=C2CC/C(C)=C/CC[C@]3(C)O[C@H]3CC/C(C)=C/[C@@H]2OC1,Active
7,C=C1CC/C=C(\C)CCC2=C(C)C(=O)O[C@H]2/C=C(\C)CC[C@@H]1O,Active

# Tested on: MDA-MB-231
# Assay: Antiproliferative activity against human MDA-MB-231 cells after 24 hrs by MTT assay
# Type: functional, cell-based
# Conditions: MDA-MB-231, 24 h
# Method in brief: as §2
row,pIC50,SMILES
1,4.70,CCCCO[C@H]1CC/C(C)=C/[C@@H]2OC(=O)C(C)=C2CC/C(C)=C/CC[C@]1(C)O
2,5.15,C=C1CC/C=C(\C)CCC2=C(C)C(=O)O[C@H]2/C=C(\C)CC[C@@H]1OC(=O)NCCCC
3,4.35,C=C1CC/C=C(\C)CCC2=C(C)C(=O)O[C@H]2/C=C(\C)CC[C@@H]1OC(=O)NC1CCCCC1
